The term IC50 denotes the concentration that inhibits the measured activity by half. Low values mean greater potency, high ones weaker potency. Usually inhibition stands for the relative decrease from the control value, in per cent. Low values mean little suppression, high ones strong suppression.

In assay [1] the target is T1, Sodium-dependent dopamine transporter (Rattus norvegicus, UniProt P23977). Put plainly: Inhibition of [3H]WIN-35428 binding to the dopamine transporter in rat brain. Type of assay: tissue-based. In short, it runs like this: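 Striatal tissue from male Sprague-Dawley rats (200-250 g), 0.1 mg original wet weight per tube. Nonspecific binding was defined with 30 µM (R)-(-)-cocaine. Stopped by filtration through polyethylenimine-soaked GF/B filters with three ice-cold buffer washes. Equilibrium binding analysis.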
T1 sequence (P23977 whole entry): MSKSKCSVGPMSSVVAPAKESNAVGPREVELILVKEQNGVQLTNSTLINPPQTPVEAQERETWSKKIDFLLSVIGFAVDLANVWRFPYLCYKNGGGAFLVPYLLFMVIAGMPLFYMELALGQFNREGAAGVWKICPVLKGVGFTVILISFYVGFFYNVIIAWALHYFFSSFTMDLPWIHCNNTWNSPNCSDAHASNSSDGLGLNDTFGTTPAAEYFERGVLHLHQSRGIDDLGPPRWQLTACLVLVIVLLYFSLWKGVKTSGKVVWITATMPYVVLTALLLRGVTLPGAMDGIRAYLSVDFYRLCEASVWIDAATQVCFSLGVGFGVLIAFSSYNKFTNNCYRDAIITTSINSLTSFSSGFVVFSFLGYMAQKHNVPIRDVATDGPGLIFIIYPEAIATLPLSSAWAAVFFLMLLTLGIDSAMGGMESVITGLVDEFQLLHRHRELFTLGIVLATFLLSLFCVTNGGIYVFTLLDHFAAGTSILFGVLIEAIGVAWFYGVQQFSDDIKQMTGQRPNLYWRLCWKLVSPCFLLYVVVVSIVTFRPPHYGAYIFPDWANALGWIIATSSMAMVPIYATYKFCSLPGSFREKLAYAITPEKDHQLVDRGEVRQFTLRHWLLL

Assay [2] concerns the target Sodium-dependent dopamine transporter (Rattus norvegicus) (UniProt P23977). Put plainly: The ratio of uptake/binding at Dopamine transporter. The assay is classed as functional.
In assay [3] the target is T2, Sodium-dependent serotonin transporter (Rattus norvegicus, UniProt P31652). The assay can be described thus: Compound was tested for inhibition of [3H]citalopram binding at the serotonin transporter in rat fore brain membranes. The assay is classed as cell membranes, Membrane.
T2 sequence (P31652 whole entry): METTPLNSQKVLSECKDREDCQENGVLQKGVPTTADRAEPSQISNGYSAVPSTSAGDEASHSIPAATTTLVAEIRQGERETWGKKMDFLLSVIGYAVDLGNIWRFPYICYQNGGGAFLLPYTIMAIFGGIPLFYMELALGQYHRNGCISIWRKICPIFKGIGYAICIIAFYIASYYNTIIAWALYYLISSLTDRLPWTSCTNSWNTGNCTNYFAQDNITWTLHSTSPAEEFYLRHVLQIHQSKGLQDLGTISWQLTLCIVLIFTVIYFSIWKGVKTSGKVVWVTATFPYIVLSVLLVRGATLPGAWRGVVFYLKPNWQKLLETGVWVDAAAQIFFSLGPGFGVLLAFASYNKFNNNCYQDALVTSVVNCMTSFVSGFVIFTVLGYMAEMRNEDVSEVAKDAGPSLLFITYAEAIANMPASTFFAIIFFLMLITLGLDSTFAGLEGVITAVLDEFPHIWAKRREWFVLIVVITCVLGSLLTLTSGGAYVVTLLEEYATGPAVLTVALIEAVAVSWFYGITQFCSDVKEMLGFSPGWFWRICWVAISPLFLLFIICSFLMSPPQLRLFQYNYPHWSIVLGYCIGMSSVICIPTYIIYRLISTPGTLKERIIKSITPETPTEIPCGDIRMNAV
In assay [4] the target is T1, Sodium-dependent dopamine transporter. The assay can be described thus: Inhibition of [3H]dopamine uptake at the dopamine transporter in rat striatal tissue. Type of assay: functional, tissue-based, Striatum. Put shortly: (§1)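 Crude synaptosomes were made from rat striatum: homogenised in 0.32 M sucrose, spun at 800g for 10 min, then at 27000g for 20 min. They were resuspended in Krebs-Hepes (pH 7.35) containing NaCl, KCl, KH₂PO₄, CaCl₂, MgSO₄, Hepes, glucose, ascorbic acid and nialamide. Preincubated with compound for 10 min at 30 °C, then given [³H]dopamine for 10 min and filtered.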

Assay [5] has as its target Norepinephrine transporter (Rattus norvegicus) (UniProt Q9WTR4). The assay can be described thus: Compound was tested for inhibition of [3H]-DMI binding at the Norepinephrine transporter in rat cortical membranes at (10e-5) M. The assay is classed as cell membranes. Conditions: Membrane; concentration not given here.
Assay [6] addresses T1, Sodium-dependent dopamine transporter. Put plainly: Compound was tested for inhibition of [3H]dopamine uptake at the dopamine transporter in rat […] tissue. Type of assay: tissue-based, Striatum. Put shortly:
as §1

For assay [7], the target named is Norepinephrine transporter (Rattus norvegicus) (UniProt Q9WTR4). Put plainly: Compound was tested for inhibition of [3H]DMI binding at the Norepinephrine transporter in rat cortical membranes at (10e-5) M. Type of assay: cell membranes. The settings on record: Membrane; concentration not given here.
Chain of Norepinephrine transporter (Rattus norvegicus) (Q9WTR4 as listed by the source): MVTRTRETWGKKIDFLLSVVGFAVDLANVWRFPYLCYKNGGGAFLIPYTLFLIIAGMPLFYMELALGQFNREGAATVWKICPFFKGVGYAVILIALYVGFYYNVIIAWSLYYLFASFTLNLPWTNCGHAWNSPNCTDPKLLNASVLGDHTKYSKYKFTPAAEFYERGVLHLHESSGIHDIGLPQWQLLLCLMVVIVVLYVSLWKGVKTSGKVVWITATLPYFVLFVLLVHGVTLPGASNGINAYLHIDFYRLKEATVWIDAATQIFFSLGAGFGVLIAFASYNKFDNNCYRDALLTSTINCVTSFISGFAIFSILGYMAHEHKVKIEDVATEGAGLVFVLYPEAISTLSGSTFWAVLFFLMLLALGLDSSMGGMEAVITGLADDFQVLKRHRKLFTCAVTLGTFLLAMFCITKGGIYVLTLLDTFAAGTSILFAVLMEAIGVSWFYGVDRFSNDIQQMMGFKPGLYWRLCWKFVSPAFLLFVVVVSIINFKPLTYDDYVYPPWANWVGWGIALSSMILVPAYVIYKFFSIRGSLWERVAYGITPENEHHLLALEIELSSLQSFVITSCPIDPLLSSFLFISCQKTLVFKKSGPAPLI
The target of assay [8] is T2, Sodium-dependent serotonin transporter. The assay can be described thus: Compound was tested for inhibition of [3H]5-HT reuptake at Serotonin transporter.

Chain of Sodium-dependent dopamine transporter (Rattus norvegicus) (P23977 whole entry): as the sequence (P23977 whole entry) above

`OC1(c2ccc(Cl)cc2)c2ccccc2C2=NCCCN21` (stereo not given): the IC50 turned out to be 1.7 nM in assay [1], 1040 nM in assay [3] and 1.4 nM in assay [4]. In assay [2], the Uptake/Binding ratio was 0.8. For the same molecule, the inhibition in assay [5] is 62.8%.

On to `OC1(c2cccc(Cl)c2)c2ccccc2C2=NCCN21` (stereo not given), for which the figures for the IC50 in assay [1] and in assay [4] were 4.3 nM and 9.2 nM, respectively. Also, in assay [2], the Uptake/Binding ratio was 2.1.

`OC1(c2ccc(Cl)cc2)c2ccccc2C2=NCCCCN21` (stereo not given): the IC50 in assay [1] came to 1.5 nM; in assay [3], 1250 nM; in assay [4] it was 3.4 nM. The Uptake/Binding ratio in assay [2] came out at 2.3.

As to `OC1(c2ccc(F)cc2)c2ccccc2C2=NCCN21` (stereo not given), the IC50 is 13.3 nM in assay [1] and 25.4 nM in assay [4]. The Uptake/Binding ratio in assay [2] came to 1.9.

As to `OC1(c2ccc(I)cc2)c2ccccc2C2=NCCN21` (stereo not given), the IC50 was 17.2 nM in assay [1] and 14 nM in assay [4]. The Uptake/Binding ratio in assay [2] stood at 0.8.

In the case of `OC1(c2ccc(Cl)c(Cl)c2)c2ccccc2C2=NCCCCN21` (stereo not given), the IC50 was determined as 1.7 nM in assay [1] and 0.26 nM in assay [4]. For the same molecule, in assay [2], the Uptake/Binding ratio stood at 0.2.

Regarding `OC1(c2ccc(Cl)c(Cl)c2)c2ccccc2C2=NCCN21` (stereo not given), the IC50 in assay [1] was 2.5 nM; in assay [4] it was 1.4 nM. Further, the Uptake/Binding ratio in assay [2] amounted to 0.6.

As for `OC1(c2ccccc2)c2cc(Cl)ccc2C2=NCCN21` (stereo not given), the results for the IC50 in assay [1] and in assay [4] were 86.4 nM and 55 nM, respectively. In addition, the Uptake/Binding ratio in assay [2] stood at 0.6.

As to `OC1(c2ccccc2)c2ccccc2C2=NCCCCN21` (stereo not given), the IC50 in assay [1] turned out to be 5.9 nM; in assay [4] it was 11 nM. The Uptake/Binding ratio in assay [2] stood at 2.

On to `OC1(c2ccccc2)c2ccccc2C2=NCCN21` (stereo not given), for which the IC50 in assay [1] is 66 nM; in assay [4], 124 nM. The Uptake/Binding ratio in assay [2] came out at 1.9.

On to `OC1(c2ccc(F)cc2)c2cc(Cl)ccc2C2=NCCN21` (stereo not given), for which the IC50 in assay [1] turned out to be 52.8 nM; in assay [4], 53 nM. The Uptake/Binding ratio in assay [2] came to 1.

With `OC1(c2cccc(Cl)c2)c2ccccc2C2=NCCCN21` (stereo not given), the values for the IC50 in assay [1] and in assay [4] were 1 nM and 1.3 nM, respectively. For the same molecule, the Uptake/Binding ratio in assay [2] was found to be 1.3.

As for `OC1(c2ccccc2)c2cc(F)ccc2C2=NCCN21` (stereo not given), the IC50 came out at 29.7 nM in assay [1] and 78 nM in assay [4]. The Uptake/Binding ratio in assay [2] is 2.6.

Turning to `OC1(c2ccc(Cl)cc2)c2cc(F)ccc2C2=NCCN21` (stereo not given), the IC50 in assay [1] is 6.5 nM; in assay [4], 15 nM. Further, the Uptake/Binding ratio in assay [2] was 2.3.

`OC1(c2ccc(Cl)cc2)c2cc(Cl)c(Cl)cc2C2=NCCN21` (stereo not given): the IC50 in assay [1] is 13.6 nM.

Regarding `CC1(C)CN2C(=N1)c1ccccc1C2(O)c1ccc(Cl)cc1` (stereo not given), the IC50 in assay [1] was 50.4 nM; in assay [6], 106 nM.

As for `OC1(c2ccccc2)c2ccccc2C2=NCCCN21` (stereo not given), the IC50 amounted to 5.8 nM in assay [1] and 18 nM in assay [4]. Also, the Uptake/Binding ratio in assay [2] was determined as 3.1.

For `OC1(c2ccc(Br)cc2)c2ccccc2C2=NCCN21` (stereo not given), the values for the IC50 in assay [1] and in assay [4] were 2.6 nM and 8.6 nM, respectively. In addition, the Uptake/Binding ratio in assay [2] is 3.3.

On to `OC1(c2cccc(F)c2)c2ccccc2C2=NCCCN21` (stereo not given), for which the IC50 in assay [1] was 2 nM; in assay [4], 3.1 nM. For the same molecule, the Uptake/Binding ratio in assay [2] turned out to be 1.6.

Turning to `OC1(c2ccccc2)c2c(Cl)cccc2C2=NCCN21` (stereo not given), the IC50 came out at 57.2 nM in assay [1] and 58 nM in assay [4].

In the case of `OC1(c2ccccc2Cl)c2ccccc2C2=NCCN21` (stereo not given), the IC50 was 294 nM in assay [1] and 770 nM in assay [4]. Also, the Uptake/Binding ratio in assay [2] was 2.6.

In the case of `CC1(C)CN=C2c3ccccc3C(O)(c3ccc(Cl)cc3)N2C1` (stereo not given), the IC50 in assay [1] was 6.3 nM; in assay [4] it was 1.7 nM. The Uptake/Binding ratio in assay [2] is 0.3.

For `OC1(c2ccc(Cl)cc2Cl)c2ccccc2C2=NCCN21` (stereo not given), the IC50 was determined as 76.5 nM in assay [1] and 92 nM in assay [4]. The Uptake/Binding ratio in assay [2] is 1.2.

In assay [7], `OC1(c2ccc(Cl)cc2)c2ccccc2C2=NCCN21` (stereo not given) [MAZINDOL] showed an inhibition of 60%. This molecule also came in with an IC50 in assay [8] of 231 nM.

Take `OC1(c2ccc(F)cc2)c2ccccc2C2=NCCCN21` (stereo not given): the values for the IC50 in assay [1] and in assay [4] were 3.2 nM and 8.5 nM, respectively.

Turning to `OC1(c2ccccc2F)c2ccccc2C2=NCCCN21` (stereo not given), the IC50 was found to be 23.2 nM in assay [1] and 89 nM in assay [4]. The Uptake/Binding ratio in assay [2] turned out to be 3.8.

These data come from ChEMBL document CHEMBL1129593, “Halogenated mazindol analogs as potential inhibitors of the cocaine binding site at the dopamine transporter” (J Med Chem, 1996).
